Measured values taken from ChEMBL document CHEMBL1772954, “Antifungal, cytotoxic and SAR studies of a series of N-alkyl, N-aryl and N-alkylphenyl-1,4-pyrrolediones and related compounds” (Bioorg Med Chem, 2011).
Converted amounts (≈) assume the structure as drawn.

Experiments:
[1] = test system: MCF7; assay: Cytotoxicity against human MCF7 cells assessed as cell growth after 2 days by sulforhodamine B assay; format: functional; settings: MCF7, 48 h
In short: (§1)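 NCI cell lines were run by the Monks method: cells were plated with compounds from DMSO stocks and incubated 2 days at 37 °C in 5% CO2, in duplicate. Cells were fixed with cold TCA, stained with 0.4% SRB, and the bound dye was solubilized in 10 mM tris-base and read at 515 nm. The zero-day control was subtracted, and GI50 was taken from the curves.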

[2] = test system: NCI-H460; assay: Cytotoxicity against human H460 cells assessed as cell growth after 2 days by sulforhodamine B assay; format: functional; settings: NCI-H460, 48 h; in short: as §1
[3] = test system: SF-268; assay: Cytotoxicity against human SF268 cells assessed as cell growth after 2 days by sulforhodamine B assay; format: functional; settings: SF-268, 48 h; in short: as §1
[4] = Cytotoxicity against human erythrocytes assessed as hemolysis by spectrometric analysis; format: cell-based, Erythrocyte
In short: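 Human heparinized red blood cells were washed in PBS at pH 7.0 and suspended at 4% in sterile 5% glucose. Compounds from DMSO stocks were diluted in 5% glucose to final concentrations of 250 to 0.24 µg/ml and incubated with the cells at 37 °C. Released hemoglobin was read at 540 nm. HC50 is the concentration giving 50% lysis relative to the drug-free value.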

[5] = test system: Candida albicans; assay: Antifungal activity against Candida albicans ATCC 10213; format: functional
In short: (§2)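 CLSI M27-A3 broth microdilution in RPMI-1640 buffered to pH 7.0 with MOPS. Inoculum 1-5 × 10^3 CFU/mL. Compound twofold dilutions from 250 to 0.24 µg/ml, final DMSO <1%. Incubated at 35 °C in a moist, dark chamber and read at 48 h. MIC is the lowest concentration giving total growth inhibition. For MFC, 5 µL from clear wells was plated in duplicate on SDA; MFC is the lowest concentration with no growth.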

[6] = test system: Candida tropicalis; assay: Antifungal activity against Candida tropicalis C 131 2000; format: functional; in short: as §2
[7] = test system: Saccharomyces cerevisiae; assay: Antifungal activity against Saccharomyces cerevisiae ATCC 9763; format: functional; in short: as §2
[8] = test system: Cryptococcus neoformans; assay: Antifungal activity against Cryptococcus neoformans ATCC 32264; format: functional; in short: as §2
[9] = test system: Aspergillus fumigatus; assay: Antifungal activity against Aspergillus fumigatus ATCC 26934; format: functional
In short: (§3)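 Broth microdilution per CLSI M38-A2 in RPMI-1640 with MOPS at pH 7.0. Inoculum 1-5 × 10^3 CFU/mL, with twofold compound dilutions spanning 250-0.24 µg/ml (final DMSO <1%). Plates incubated at 35 °C, moist and dark, and read when the control fungus had grown. MIC is total growth inhibition. MFC comes from subculturing clear wells in duplicate onto SDA.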

[10] = test system: Aspergillus flavus; assay: Antifungal activity against Aspergillus flavus ATCC 9170; format: functional; in short: as §3
[11] = test system: Aspergillus niger; assay: Antifungal activity against Aspergillus niger ATCC 9029; format: functional; in short: as §3
[12] = test system: Nannizzia gypsea; assay: Antifungal activity against Microsporum gypseum C 115 2000; format: functional
In short: (§4)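 Dermatophytes tested by CLSI M38-A2 microdilution in MOPS-buffered RPMI-1640 at pH 7.0. Inoculum 1-5 × 10^3 CFU/mL; compounds 250 to 0.24 µg/ml in twofold steps, final DMSO <1%. Incubated at 28 °C in a moist, dark chamber and read according to control growth. MIC is the lowest concentration with complete inhibition. MFC is the lowest concentration with no growth after duplicate subculture on SDA.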

[13] = test system: Trichophyton rubrum; assay: Antifungal activity against Trichophyton rubrum C 113 2000; format: functional; in short: as §4
[14] = test system: Trichophyton mentagrophytes; assay: Antifungal activity against Trichophyton mentagrophytes ATCC 9972; format: functional; in short: as §4

| MIC [5] | MIC [7] | MIC [8] | MIC [9] | MIC [10] | MIC [11] | MIC [12] | MIC [13] | MIC [14] | SMILES | GI50 [1] | GI50 [2] | GI50 [3] | MFC [7] | MFC [8] | MFC [9] | MFC [10] | MFC [11] | MFC [12] | MFC [13] | MFC [14] | other results |
| --- | --- | --- | --- | --- | --- | --- | --- | --- | --- | --- | --- | --- | --- | --- | --- | --- | --- | --- | --- | --- | --- |
| 3.9 µg/mL (≈ 19.4 µM) | 3.9 µg/mL (≈ 19.4 µM) | 7.81 µg/mL (≈ 38.8 µM) | 31.2 µg/mL (≈ 155 µM) | 31.2 µg/mL (≈ 155 µM) | 15.6 µg/mL (≈ 77.7 µM) | 3.9 µg/mL (≈ 19.4 µM) | 1.95 µg/mL (≈ 9.69 µM) | 7.81 µg/mL (≈ 38.8 µM) | O=C1C=CC(=O)N1CCc1ccccc1 | 3.6 µg/mL (≈ 17.9 µM) | 4.7 µg/mL (≈ 23.4 µM) | 4.1 µg/mL (≈ 20.4 µM) | 7.81 µg/mL (≈ 38.8 µM) | 15.6 µg/mL (≈ 77.7 µM) | 31.2 µg/mL (≈ 155 µM) | 31.2 µg/mL (≈ 155 µM) | 15.6 µg/mL (≈ 77.7 µM) | 7.81 µg/mL (≈ 38.8 µM) | 3.9 µg/mL (≈ 19.4 µM) | 15.6 µg/mL (≈ 77.7 µM) | HC50 [4]: > 250 µg/mL; MIC [6]: 15.6 µg/mL (≈ 77.7 µM) |
| 3.9 µg/mL (≈ 20.8 µM) | 7.81 µg/mL (≈ 41.7 µM) | 7.81 µg/mL (≈ 41.7 µM) | 125 µg/mL (≈ 668 µM) | 62.5 µg/mL (≈ 334 µM) | 31.2 µg/mL (≈ 167 µM) | 3.9 µg/mL (≈ 20.8 µM) | 3.9 µg/mL (≈ 20.8 µM) | 3.9 µg/mL (≈ 20.8 µM) | O=C1C=CC(=O)N1Cc1ccccc1 | > 10 µg/mL | > 10 µg/mL | > 10 µg/mL | 15.6 µg/mL (≈ 83.5 µM) | 15.6 µg/mL (≈ 83.5 µM) | 250 µg/mL (≈ 1340 µM) | 125 µg/mL (≈ 668 µM) | 62.5 µg/mL (≈ 334 µM) | 7.81 µg/mL (≈ 41.7 µM) | 7.81 µg/mL (≈ 41.7 µM) | 7.81 µg/mL (≈ 41.7 µM) | HC50 [4]: > 250 µg/mL; MFC [5]: 7.81 µg/mL (≈ 41.7 µM); MIC [6]: 15.6 µg/mL (≈ 83.5 µM) |
| 3.9 µg/mL (≈ 22.5 µM) | 3.9 µg/mL (≈ 22.5 µM) | 15.6 µg/mL (≈ 90.3 µM) | 250 µg/mL (≈ 1440 µM) | 62.5 µg/mL (≈ 361 µM) | 31.2 µg/mL (≈ 180 µM) | 7.81 µg/mL (≈ 45.1 µM) | 3.9 µg/mL (≈ 22.5 µM) | 7.81 µg/mL (≈ 45.1 µM) | O=C1C=CC(=O)N1c1ccccc1 | > 10 µg/mL | > 10 µg/mL | > 10 µg/mL | 7.81 µg/mL (≈ 45.1 µM) | 62.5 µg/mL (≈ 361 µM) | > 250 µg/mL | 125 µg/mL (≈ 722 µM) | 62.5 µg/mL (≈ 361 µM) | 15.6 µg/mL (≈ 90.3 µM) | 7.81 µg/mL (≈ 45.1 µM) | 7.81 µg/mL (≈ 45.1 µM) | HC50 [4]: > 250 µg/mL; MFC [5]: 7.81 µg/mL (≈ 45.1 µM); MFC [6]: 15.6 µg/mL (≈ 90.3 µM) |

Continued, compound first:

| SMILES | MIC [5] | MIC [7] | MIC [8] | MIC [9] | MIC [10] | MIC [11] | MIC [12] | MIC [13] | MIC [14] | GI50 [1] | GI50 [2] | GI50 [3] | MFC [7] | MFC [8] | MFC [9] | MFC [10] | MFC [11] | MFC [12] | MFC [13] | MFC [14] | other results |
| --- | --- | --- | --- | --- | --- | --- | --- | --- | --- | --- | --- | --- | --- | --- | --- | --- | --- | --- | --- | --- | --- |
| O=C1C=CC(=O)N1CCCc1ccccc1 | 3.9 µg/mL (≈ 18.1 µM) | 0.97 µg/mL (≈ 4.51 µM) | 15.6 µg/mL (≈ 72.6 µM) | 15.6 µg/mL (≈ 72.6 µM) | 31.2 µg/mL (≈ 145 µM) | 15.6 µg/mL (≈ 72.6 µM) | 0.97 µg/mL (≈ 4.51 µM) | 1.95 µg/mL (≈ 9.06 µM) | 3.9 µg/mL (≈ 18.1 µM) | 5.2 µg/mL (≈ 24.2 µM) | > 10 µg/mL | 5.8 µg/mL (≈ 26.9 µM) | 1.95 µg/mL (≈ 9.06 µM) | 31.2 µg/mL (≈ 145 µM) | 31.2 µg/mL (≈ 145 µM) | 62.5 µg/mL (≈ 290 µM) | 15.6 µg/mL (≈ 72.6 µM) | 1.95 µg/mL (≈ 9.06 µM) | 1.95 µg/mL (≈ 9.06 µM) | 7.81 µg/mL (≈ 36.3 µM) | HC50 [4]: > 250 µg/mL; MFC [6]: 15.6 µg/mL (≈ 72.6 µM); MIC [6]: 3.9 µg/mL (≈ 18.1 µM) |
| O=C1C=CC(=O)N1CCCCc1ccccc1 | 3.9 µg/mL (≈ 17 µM) | 0.97 µg/mL (≈ 4.23 µM) | 15.6 µg/mL (≈ 68.2 µM) | 15.6 µg/mL (≈ 68.2 µM) | 7.81 µg/mL (≈ 34.1 µM) | 7.81 µg/mL (≈ 34.1 µM) | 0.97 µg/mL (≈ 4.23 µM) | 0.48 µg/mL (≈ 2.09 µM) | 3.9 µg/mL (≈ 17 µM) | > 10 µg/mL | > 10 µg/mL | > 10 µg/mL | 1.95 µg/mL (≈ 8.5 µM) | 31.2 µg/mL (≈ 136 µM) | 31.2 µg/mL (≈ 136 µM) | 15.6 µg/mL (≈ 68.2 µM) | 7.81 µg/mL (≈ 34.1 µM) | 1.95 µg/mL (≈ 8.5 µM) | 0.97 µg/mL (≈ 4.23 µM) | 7.81 µg/mL (≈ 34.1 µM) | HC50 [4]: > 250 µg/mL; MFC [5]: 7.81 µg/mL (≈ 34.1 µM); MFC [6]: 15.6 µg/mL (≈ 68.2 µM); MIC [6]: 7.81 µg/mL (≈ 34.1 µM) |
| C[C@@H]1[C@H](O)[C@@H](C)/C=C/C=C/C=C/C=C/C=C/C=C/C=C/[C@H](O[C@@H]2O[C@H](C)[C@@H](O)[C@H](N)[C@@H]2O)C[C@@H]2O[C@](O)(C[C@@H](O)C[C@@H](O)[C@H](O)CC[C@@H](O)C[C@@H](O)CC(=O)O[C@H]1C)C[C@H](O)[C@H]2C(=O)O [AMPHOTERICIN B] | 0.97 µg/mL (≈ 1.05 µM) | 0.48 µg/mL (≈ 0.519 µM) | 0.24 µg/mL (≈ 0.26 µM) | 0.48 µg/mL (≈ 0.519 µM) | 0.48 µg/mL (≈ 0.519 µM) | 0.48 µg/mL (≈ 0.519 µM) | 0.12 µg/mL (≈ 0.13 µM) | 0.06 µg/mL (≈ 0.0649 µM) | 0.06 µg/mL (≈ 0.0649 µM) |  |  |  | 1.95 µg/mL (≈ 2.11 µM) | 0.97 µg/mL (≈ 1.05 µM) | 0.97 µg/mL (≈ 1.05 µM) | 1.95 µg/mL (≈ 2.11 µM) | 3.9 µg/mL (≈ 4.22 µM) | 0.48 µg/mL (≈ 0.519 µM) | 0.24 µg/mL (≈ 0.26 µM) | 0.24 µg/mL (≈ 0.26 µM) | MFC [5]: 1.95 µg/mL (≈ 2.11 µM); MFC [6]: 0.97 µg/mL (≈ 1.05 µM); MIC [6]: 0.48 µg/mL (≈ 0.519 µM) |
| CC(=O)N1CCN(c2ccc(OCC3COC(Cn4ccnc4)(c4ccc(Cl)cc4Cl)O3)cc2)CC1 (centres undefined) [KETOCONAZOLE] | 0.48 µg/mL (≈ 0.903 µM) | 0.48 µg/mL (≈ 0.903 µM) | 0.24 µg/mL (≈ 0.452 µM) | 0.12 µg/mL (≈ 0.226 µM) | 0.48 µg/mL (≈ 0.903 µM) | 0.24 µg/mL (≈ 0.452 µM) | 0.06 µg/mL (≈ 0.113 µM) | 0.03 µg/mL (≈ 0.0565 µM) | 0.03 µg/mL (≈ 0.0565 µM) |  |  |  | 0.97 µg/mL (≈ 1.83 µM) | 1.95 µg/mL (≈ 3.67 µM) | 3.9 µg/mL (≈ 7.34 µM) | 3.9 µg/mL (≈ 7.34 µM) | 1.95 µg/mL (≈ 3.67 µM) | 0.24 µg/mL (≈ 0.452 µM) | 0.12 µg/mL (≈ 0.226 µM) | 0.12 µg/mL (≈ 0.226 µM) | MFC [5]: 1.95 µg/mL (≈ 3.67 µM); MFC [6]: 0.97 µg/mL (≈ 1.83 µM) |
